The source of these data is ChEMBL document CHEMBL4390681, “Novel allosteric covalent inhibitors of bifunctional Cryptosporidium hominis TS-DHFR from parasitic protozoa identified by virtual screening” (Bioorg Med Chem Lett, 2019).

Where a chain is given by its changes, count along the chain named. Activity calls are given as the source filed them. No cut-off for these calls is given here.

The target in test [1] is T1, Bifunctional dihydrofolate reductase-thymidylate synthase (Cryptosporidium hominis) (UniProt A0A0S4TER9).
T1 sequence (whole entry): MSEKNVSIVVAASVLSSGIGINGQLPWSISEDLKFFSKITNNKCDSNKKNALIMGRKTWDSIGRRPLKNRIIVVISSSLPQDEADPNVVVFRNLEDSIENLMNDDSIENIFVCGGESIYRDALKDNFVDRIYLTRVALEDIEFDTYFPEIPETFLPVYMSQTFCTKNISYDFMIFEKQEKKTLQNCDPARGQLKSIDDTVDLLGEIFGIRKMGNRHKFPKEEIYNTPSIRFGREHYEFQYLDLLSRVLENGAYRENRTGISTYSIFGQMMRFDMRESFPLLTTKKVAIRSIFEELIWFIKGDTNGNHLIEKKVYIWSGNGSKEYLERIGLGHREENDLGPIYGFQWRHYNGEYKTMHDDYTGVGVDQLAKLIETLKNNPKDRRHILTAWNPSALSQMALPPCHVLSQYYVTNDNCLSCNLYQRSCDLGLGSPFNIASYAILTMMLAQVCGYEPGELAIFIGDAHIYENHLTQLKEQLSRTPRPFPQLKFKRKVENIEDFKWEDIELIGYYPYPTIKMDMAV
Description: Inhibition of recombinant Cryptosporidium hominis TS-DHFR expressed in Escherichia coli PA414 assessed as reduction in DHFR steady state activity at 500 uM using [3',5',7,9-3H]-H2folate as substrate preincubated for 1 hr to 72 hrs before NADPH addition for 5 mins followed by substrate addition and measured after 5 mins by NADPH based radiometric chemical quench assay relative to control. The following applies: TDE = time-dependent effect. Summed up: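 Compound at 500 µM was incubated with ChTS-DHFR for 1 h, 16 h, 48 h or 72 h before the radiometric DHFR reaction was initiated, to follow time-dependent inhibition. The standard assay uses a 10 min incubation.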

Test [2] has as its system T2, Bifunctional dihydrofolate reductase-thymidylate synthase (Cryptosporidium hominis), A0A0S4TER9 [C44S].
T2 sequence (whole entry): T1 sequence (whole entry) with C44S
Description: Inhibition of recombinant Cryptosporidium hominis TS-DHFR Cys44Ser mutant expressed in Escherichia coli PA414 assessed as reduction in DHFR steady state activity at 500 uM using [3',5',7,9-3H]-H2folate as substrate preincubated for 16 hrs before NADPH addition for 5 mins followed by substrate addition and measured after 5 mins by NADPH based radiometric chemical quench assay relative to control. Put shortly: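 Wild-type and Cys44Ser mutant ChTS-DHFR, each incubated 16 h with compound before the radiometric DHFR reaction was started. Read-out was percent DHFR activity.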

The test system of the next test is Cryptosporidium hominis. Description: Ratio of inhibition of recombinant Cryptosporidium hominis TS-DHFR Cys44Ser mutant expressed in Escherichia coli PA414 to inhibition of recombinant Cryptosporidium hominis TS-DHFR expressed in Escherichia coli PA414.
Test [3] addresses T3, Dihydrofolate reductase (Homo sapiens) (UniProt P00374).
T3 sequence (whole entry): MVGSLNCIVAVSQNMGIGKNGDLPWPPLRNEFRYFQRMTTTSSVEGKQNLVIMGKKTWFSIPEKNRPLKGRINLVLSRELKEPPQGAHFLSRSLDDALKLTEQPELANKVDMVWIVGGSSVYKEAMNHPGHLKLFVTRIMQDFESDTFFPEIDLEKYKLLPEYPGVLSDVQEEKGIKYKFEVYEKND
Description: Inhibition of human DHFR assessed as decrease in DHFR steady state activity at 500 uM using [3',5',7,9-3H]-H2folate as substrate preincubated for 16 hrs before NADPH addition incubated for 5 mins followed by substrate addition and measured after 5 mins by NADPH based radiometric chemical quench assay relative to control. Put shortly: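 Radiometric DHFR steady-state assay with human DHFR. Compound and enzyme were incubated for 16 h before the reaction was started. Percent inhibition was read relative to control.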

With `Cc1ccc(C(=O)Nc2cccc(S)c2)c(O)c1`, the values for the inhibition entry in test [1] and in test [2] were “Tde” and 38%, respectively. For the same molecule, in the test on Cryptosporidium hominis, the Ratio was 2. Also, the inhibition result in test [3] is “inactive”.
